Our source for the Kd and Ki values is article PMC4174307 (Nature, 2014).

Test [1] concerns the target T1, P2Y12R (WT) (Homo sapiens, UniProt Q9H244). Kind of test: saturation radioligand binding, membranes. In short, it runs like this: (§1)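 Human P2Y12R (wild type or single alanine mutants) in pcDNA3.0, transiently transfected into COS7 cells and harvested 48 h later. Membranes: 1,000g spin, then 20,000g pellet for 60 min, stored at −80 °C. [3H]2MeSADP (3.5 Ci mmol−1, 0.4–46 nM) was incubated with 5 μg membrane protein in Tris-HCl with 10 mM MgCl2. Nonspecific binding was defined with 10 μM P2Y12R antagonist. Bound ligand was separated by filtration, washed with cold buffer and counted by scintillation. Kd is mean ± s.e.m., 3–6 independent experiments in duplicate.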

Test [2] concerns the target P2Y12R (WT) (Homo sapiens, UniProt Q9H244, N159A). Kind of test: saturation radioligand binding, membranes. In a few lines: as §1
Test [3] addresses P2Y12R (WT) (Homo sapiens, UniProt Q9H244, S156A). Kind of test: saturation radioligand binding, membranes. In short, it runs like this:
as §1

The target in test [4] is T2, P2Y12R (WT) (Homo sapiens, UniProt Q9H244, D294N). Nature of the test: [3H]2MeSADP displacement, membranes. Format: binding.
In test [5] the target is T1, P2Y12R (WT). Kind of test: [3H]2MeSADP displacement, membranes. The test is classed as binding.
Test [6] deals with T2, P2Y12R (WT). Kind of test: saturation radioligand binding, membranes. In a few lines: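 Receptor construct carrying the D294N mutation, with BRIL fused into ICL3, expressed in Sf9 cells. Membranes were prepared by homogenization, a 1,000g spin, then a 20,000g 60 min pellet. Saturation binding used [3H]2MeSADP (3.5 Ci mmol−1, 0.4–46 nM), 5 μg membrane protein, in Tris-HCl with 10 mM MgCl2. Nonspecific binding was defined with 10 μM P2Y12R antagonist. Filtration was followed by scintillation counting. Kd from independent experiments in duplicate.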

T2 sequence (Q9H244 whole entry D294N): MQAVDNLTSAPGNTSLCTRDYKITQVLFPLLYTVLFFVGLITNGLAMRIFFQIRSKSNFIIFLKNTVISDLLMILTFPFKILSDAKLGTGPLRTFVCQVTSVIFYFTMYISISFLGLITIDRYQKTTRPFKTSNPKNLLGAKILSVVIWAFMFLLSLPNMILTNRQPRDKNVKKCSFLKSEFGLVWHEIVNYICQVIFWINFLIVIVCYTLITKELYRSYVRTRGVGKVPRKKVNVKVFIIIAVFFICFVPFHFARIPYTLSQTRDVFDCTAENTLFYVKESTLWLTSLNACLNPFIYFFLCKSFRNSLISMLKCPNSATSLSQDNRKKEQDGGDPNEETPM
T1 sequence (Q9H244 whole entry): as the sequence (Q9H244 whole entry D294N) above, with N294D counted along it
Sequence of P2Y12R (WT) (Homo sapiens, UniProt Q9H244, N159A) (Q9H244 whole entry N159A): as the sequence (Q9H244 whole entry D294N) above, with N159A, N294D counted along it
Sequence of P2Y12R (WT) (Homo sapiens, UniProt Q9H244, S156A) (Q9H244 whole entry S156A): as the sequence (Q9H244 whole entry D294N) above, with S156A, N294D counted along it

In the case of `CSc1nc(N)c2ncn([C@@H]3O[C@H](COP(=O)(O)OP(=O)(O)O)[C@@H](O)[C@H]3O)c2n1` [2MeSADP, 2-methylthio-adenosine 5′-diphosphate], the dissociation constant (Kd) turned out to be 4.25 ± 0.87 nM at P2Y12R (WT) [1], 6.39 ± 0.94 nM at P2Y12R (WT) [2], 5.66 ± 0.72 nM on P2Y12R (WT) [3] and 33.6 ± 10.2 nM at P2Y12R (WT) [6]. For the same molecule, the Ki on P2Y12R (WT) [4] is 80.8 ± 16.8 nM; on P2Y12R (WT) [5], 120 ± 7.3 nM.
For the molecule `CSc1nc(N)c2ncn([C@@H]3O[C@H](COP(=O)(O)OP(=O)(O)OP(=O)(O)O)[C@@H](O)[C@H]3O)c2n1` [2MeSATP], the Ki amounted to 82.4 ± 28.5 nM on P2Y12R (WT) [4] and 119 ± 19.8 nM at P2Y12R (WT) [5].
On to `Nc1ncnc2c1ncn2[C@@H]1O[C@H](COP(=O)(O)OP(=O)(O)O)[C@@H](O)[C@H]1O` [ADP], for which the figures for the Ki on P2Y12R (WT) [4] and at P2Y12R (WT) [5] were 169 ± 81 nM and 332 ± 35 nM, respectively.
As for `CCOC(=O)c1cc(C#N)c(N2CCC(C(=O)NS(=O)(=O)Cc3ccccc3)CC2)nc1C` [AZD1283, Ethyl 6-(4-((benzylsulphonyl)carbamoyl)piperidin-1-yl)-5-cyano-2-methylnicotinate], affinity on P2Y12R (WT) [5] was put at a Ki of 31.5 ± 11.9 nM.
`Nc1c(S(=O)(=O)O)cc(Nc2ccc(Nc3ccccc3)c(S(=O)(=O)O)c2)c2c1C(=O)c1ccccc1C2=O` [PSB-0739]: the inhibition constant Ki came out at 72.8 ± 16.7 nM at P2Y12R (WT) [4] and 275 ± 58 nM on P2Y12R (WT) [5].
For `CCCSc1nc(N[C@@H]2C[C@H]2c2ccc(F)c(F)c2)c2nnn([C@@H]3C[C@H](OCCO)[C@@H](O)[C@H]3O)c2n1` [Ticagrelor] the same measures were 424 ± 193 nM and 454 ± 110 nM.

One may read the Kd as the free concentration of one partner at which half of the binding sites on the other are occupied at equilibrium, for simple one-to-one binding. The low end stands for a tighter complex, the high end for a looser complex. As usually defined, the Ki is the equilibrium dissociation constant of an inhibitor or competing ligand from its target. A high value points to weaker binding.
